Laboratory results as given in ChEMBL document CHEMBL1125581 (J Med Chem, 1991).

Assays:
[1] = biological target: T1, Muscarinic acetylcholine receptor M2 (Rattus norvegicus, UniProt P10980); assay: Inhibition of binding of [3H]N-methylscopolamine to muscarinic acetylcholine receptor M2 of rat heart tissue membrane.; type: tissue-based
T1 sequence (P10980 whole entry): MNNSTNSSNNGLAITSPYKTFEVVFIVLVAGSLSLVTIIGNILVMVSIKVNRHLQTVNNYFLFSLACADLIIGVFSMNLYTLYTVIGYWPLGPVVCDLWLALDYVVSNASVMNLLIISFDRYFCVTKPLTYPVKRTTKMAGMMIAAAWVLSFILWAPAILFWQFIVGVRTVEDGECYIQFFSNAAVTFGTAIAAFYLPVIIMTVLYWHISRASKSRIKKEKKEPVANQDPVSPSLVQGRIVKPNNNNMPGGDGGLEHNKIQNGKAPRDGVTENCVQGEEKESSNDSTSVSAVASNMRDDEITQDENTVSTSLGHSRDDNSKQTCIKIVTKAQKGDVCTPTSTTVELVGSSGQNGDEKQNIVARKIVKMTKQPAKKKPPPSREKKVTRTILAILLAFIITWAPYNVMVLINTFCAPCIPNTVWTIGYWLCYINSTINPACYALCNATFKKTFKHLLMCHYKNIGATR
Procedure, shortened: (§1)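 Rat heart membranes (150–300 μg protein) incubated 90 min at 37 °C in DMEM-Hepes with 0.5 nM [3H]NMS and varied unlabeled analogue concentrations. Bound radioligand collected by rapid GF/B filtration, washed with ice-cold 0.9% NaCl, and scintillation counted. Nonspecific binding with 1 μM atropine subtracted. Ki values come from one to three determinations, each in triplicate.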

[2] = biological target: T2, Muscarinic acetylcholine receptor M1 (Rattus norvegicus, UniProt P08482); assay: Inhibition of binding of [3H]N-methylscopolamine to muscarinic acetylcholine receptor M1 of transfected rat A9L cells.; type: cell-based
T2 sequence (P08482 whole entry): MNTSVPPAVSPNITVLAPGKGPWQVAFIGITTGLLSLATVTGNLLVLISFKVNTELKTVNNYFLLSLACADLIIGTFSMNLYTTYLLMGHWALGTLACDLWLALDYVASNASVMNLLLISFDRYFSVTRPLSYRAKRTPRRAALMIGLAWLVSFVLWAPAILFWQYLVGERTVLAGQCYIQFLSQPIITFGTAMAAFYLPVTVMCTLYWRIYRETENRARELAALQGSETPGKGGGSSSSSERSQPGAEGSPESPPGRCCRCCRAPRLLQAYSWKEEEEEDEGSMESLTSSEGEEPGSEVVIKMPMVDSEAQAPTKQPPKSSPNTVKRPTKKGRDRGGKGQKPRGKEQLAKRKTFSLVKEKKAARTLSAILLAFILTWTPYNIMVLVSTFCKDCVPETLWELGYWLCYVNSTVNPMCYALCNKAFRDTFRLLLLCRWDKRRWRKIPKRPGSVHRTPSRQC

[3] = biological target: Muscarinic acetylcholine receptor M3 (Rattus norvegicus, UniProt P08483); assay: Inhibition of binding of [3H]N-methylscopolamine to muscarinic acetylcholine receptor M3 of transfected rat A9L cells.; type: cell-based
Sequence of Muscarinic acetylcholine receptor M3 (P08483 whole entry): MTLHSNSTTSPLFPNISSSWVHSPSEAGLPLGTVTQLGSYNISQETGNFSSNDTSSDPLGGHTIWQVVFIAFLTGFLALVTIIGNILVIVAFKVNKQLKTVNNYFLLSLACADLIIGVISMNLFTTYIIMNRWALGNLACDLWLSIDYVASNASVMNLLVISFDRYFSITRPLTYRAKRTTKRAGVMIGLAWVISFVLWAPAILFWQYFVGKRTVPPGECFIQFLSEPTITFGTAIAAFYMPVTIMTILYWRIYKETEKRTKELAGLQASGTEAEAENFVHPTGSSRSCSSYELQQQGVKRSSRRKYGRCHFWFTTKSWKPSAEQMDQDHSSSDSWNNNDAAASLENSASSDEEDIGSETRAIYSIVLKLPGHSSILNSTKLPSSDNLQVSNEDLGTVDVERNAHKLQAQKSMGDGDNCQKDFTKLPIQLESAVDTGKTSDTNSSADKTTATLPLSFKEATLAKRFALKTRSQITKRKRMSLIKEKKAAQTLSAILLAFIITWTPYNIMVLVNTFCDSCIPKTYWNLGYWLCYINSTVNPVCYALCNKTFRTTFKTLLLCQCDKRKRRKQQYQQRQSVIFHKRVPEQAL

[4] = biological target: T2, Muscarinic acetylcholine receptor M1; assay: Inhibition of binding of [3H]N-Methyl-scopolamine to Muscarinic acetylcholine receptor M1 of transfected A9L cells.; type: cell-based
Procedure, shortened: (§2)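 Confluent A9L (transfected m1/m3) or NG108-15 (m4) cultures were lysed in 2 mM Tris-HCl pH 7.1/1 mM EDTA, 30 min, 2 °C, then homogenized. Crude membranes were spun at 50000g. Membranes (150–300 μg protein) were incubated with 0.5 nM [3H]NMS and varied analogue in DMEM-Hepes for 90 min at 37 °C, then filtered. Nonspecific binding was set with 1 μM atropine. Ki values are from 1–3 triplicate determinations.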

[5] = biological target: T1, Muscarinic acetylcholine receptor M2; assay: Inhibition of binding of [3H]N-Methyl-scopolamine to Muscarinic acetylcholine receptor M2 of rat heart tissue membranes.; type: cell membranes, Membrane; procedure, shortened: as §1
[6] = biological target: T3, Muscarinic acetylcholine receptor M4 (Rattus norvegicus, UniProt P08485); assay: Inhibition of binding of [3H]N-Methyl-scopolamine to muscarinic acetylcholine receptor M4 of rat […] NG108-15 cells; type: cell-based
T3 sequence (P08485 whole entry): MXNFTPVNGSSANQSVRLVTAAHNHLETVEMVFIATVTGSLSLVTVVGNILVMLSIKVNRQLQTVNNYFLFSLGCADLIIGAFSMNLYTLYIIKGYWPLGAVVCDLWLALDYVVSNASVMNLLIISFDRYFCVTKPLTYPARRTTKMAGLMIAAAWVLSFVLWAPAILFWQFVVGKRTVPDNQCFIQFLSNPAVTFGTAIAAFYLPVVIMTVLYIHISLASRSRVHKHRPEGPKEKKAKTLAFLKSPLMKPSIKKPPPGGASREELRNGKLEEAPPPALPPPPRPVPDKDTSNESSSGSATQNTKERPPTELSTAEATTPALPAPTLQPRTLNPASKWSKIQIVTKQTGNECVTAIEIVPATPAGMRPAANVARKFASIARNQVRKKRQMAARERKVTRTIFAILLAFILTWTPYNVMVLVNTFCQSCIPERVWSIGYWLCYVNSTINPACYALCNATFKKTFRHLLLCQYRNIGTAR

[7] = biological target: T2, Muscarinic acetylcholine receptor M1; assay: The compound was tested for the inhibition of binding of [3H]N-Methyl-scopolamine to muscarinic acetylcholine receptor M1 of transfected A9L cells.; type: cell-based; procedure, shortened: as §2

SMILES	Ki [1] [nM]	Ki [2] [nM]	Ki [3] [nM]	Ki [4] [nM]	Ki [5] [nM]	Ki [6] [nM]	Ki [7] [nM]
NCCCCCN1CCN(CC(=O)N2c3ccccc3C(=O)Nc3cccnc32)CC1	5890	1170					
CSc1ccc2c(c1)C(=O)Nc1cccnc1N2C(=O)CN1CCN(C)CC1	11000	4660	3620				
NCCCC(=O)NCCN1CCN(CC(=O)N2c3ccccc3C(=O)Nc3cccnc32)CC1	6340	9530	11500				
NCCCCCCCCCCN1CCN(CC(=O)N2c3ccccc3C(=O)Nc3cccnc32)CC1				15.8	11.7		
CS(=O)(=O)N1CCN(CC(=O)N2c3ccccc3C(=O)Nc3cccnc32)CC1	> 100000	> 100000	> 100000			> 100000	
CCN(CC)CCCCCCCCCCN1CCN(CC(=O)N2c3ccccc3C(=O)Nc3cccnc32)CC1				3	13.5		
CC(=O)N1CCN(CC(=O)N2c3ccccc3C(=O)Nc3cccnc32)CC1	> 100000	> 100000	> 100000			> 100000	
CC(C)(C)OC(=O)NCCCCCCN1CCN(CC(=O)N2c3ccccc3C(=O)Nc3cccnc32)CC1	21.4	37.1	46			23.2	
NCCCCCCCN1CCN(CC(=O)N2c3ccccc3C(=O)Nc3cccnc32)CC1				66	57		
CC(C)(C)OC(=O)NCCNC(=O)c1ccc(CN2CCN(CC(=O)N3c4ccccc4C(=O)Nc4cccnc43)CC2)cc1	2500						
O=C1Nc2cccnc2N(C(=O)CN2CCN(CCCCN3C(=O)c4ccccc4C3=O)CC2)c2ccccc21	89	170	120			210	
NCCCCCCCCCN1CCN(CC(=O)N2c3ccccc3C(=O)Nc3cccnc32)CC1				24	24		
CN1CCN(CC(=O)N2c3ccc(S(N)(=O)=O)cc3C(=O)Nc3cccnc32)CC1	> 30000	> 30000	> 30000				
NCCCCCCN1CCN(CC(=O)N2c3ccccc3C(=O)Nc3cccnc32)CC1	1340	1310					
NCCNC(=O)c1ccc(CN2CCN(CC(=O)N3c4ccccc4C(=O)Nc4cccnc43)CC2)cc1	960	1390	3650			1040	
C#CCN1CCN(CC(=O)N2c3ccccc3C(=O)Nc3cccnc32)CC1	1370	1670					
O=C1Nc2cccnc2N(C(=O)CN2CCN(CCCCCN3C(=O)c4ccccc4C3=O)CC2)c2ccccc21	20	60					
NCCCCCCCCN1CCN(CC(=O)N2c3ccccc3C(=O)Nc3cccnc32)CC1				20	26		
CN1CCN(CC(=O)N2c3ccc(S(=O)(=O)NCCNC(=O)OC(C)(C)C)cc3C(=O)Nc3cccnc32)CC1		> 30000	> 30000				
NCCCN1CCN(CC(=O)N2c3ccccc3C(=O)Nc3cccnc32)CC1	5120	3870					
O=C1Nc2cccnc2N(C(=O)CN2CCN(CCO)CC2)c2ccccc21	3200	5800	9500				
O=C1Nc2cccnc2N(C(=O)CN2CCN(C(=S)Nc3ccccc3)CC2)c2ccccc21	> 100000	> 100000	> 100000			> 100000	

SMILES	Ki [1] [nM]	Ki [2] [nM]	Ki [3] [nM]	Ki [4] [nM]	Ki [5] [nM]	Ki [6] [nM]	Ki [7] [nM]
CC(C)(C)OC(=O)NCCCC(=O)NCCN1CCN(CC(=O)N2c3ccccc3C(=O)Nc3cccnc32)CC1	3340	4800	4100				
CC(=O)NCCC(=O)NCCN1CCN(CC(=O)N2c3ccccc3C(=O)Nc3cccnc32)CC1	34500	39400	> 100000				
CC(=O)NCCCC(=O)NCCN1CCN(CC(=O)N2c3ccccc3C(=O)Nc3cccnc32)CC1	8820	9650	10800				
O=C1Nc2cccnc2N(C(=O)CN2CCN(CCCCCCN3C(=O)c4ccccc4C3=O)CC2)c2ccccc21				18	18		
O=C1Nc2cccnc2N(C(=O)CN2CCN(Cc3ccccc3)CC2)c2ccccc21	240	330	240			220	
CC(=O)NCCCCCCCCCN1CCN(CC(=O)N2c3ccccc3C(=O)Nc3cccnc32)CC1				52	50		
COc1ccccc1CNCCCCCCCCCCN1CCN(CC(=O)N2c3ccccc3C(=O)Nc3cccnc32)CC1				3.3	22		
CC(=O)NCCNS(=O)(=O)c1ccc2c(c1)C(=O)Nc1cccnc1N2C(=O)CN1CCN(C)CC1		> 30000	> 30000				
O=C1Nc2cccnc2N(C(=O)CN2CCN(C(=O)c3ccccc3)CC2)c2ccccc21	> 100000	> 100000	> 100000			> 100000	
NCCN1CCN(CC(=O)N2c3ccccc3C(=O)Nc3cccnc32)CC1	3040	1190	1970			2840	
CN1CCN(CC(=O)N2c3ccc(S(=O)(=O)NCCN)cc3C(=O)Nc3cccnc32)CC1		> 30000	> 30000				
CN1CCN(CC(=O)N2c3ccccc3C(=O)N(CCCCCCC#N)c3cccnc32)CC1							8900
NCCC(=O)NCCN1CCN(CC(=O)N2c3ccccc3C(=O)Nc3cccnc32)CC1	5840	4340	6650				
CN1CCN(CC(=O)N2c3cc(CO)ccc3C(=O)Nc3cccnc32)CC1		4400	4400				
CC(C)(C)OC(=O)NCCCCNC(=O)c1ccc(CN2CCN(CC(=O)N3c4ccccc4C(=O)Nc4cccnc43)CC2)cc1	1090	1680	3470				
O=C1Nc2cccnc2N(C(=O)CN2CCN(CCCN3C(=O)c4ccccc4C3=O)CC2)c2ccccc21	840	1810					
NCCCCN1CCN(CC(=O)N2c3ccccc3C(=O)Nc3cccnc32)CC1	1740	3080					
CC(=O)NCCN1CCN(CC(=O)N2c3ccccc3C(=O)Nc3cccnc32)CC1	2520	670	970			2570	
CC(C)(C)OC(=O)NCCC(=O)NCCN1CCN(CC(=O)N2c3ccccc3C(=O)Nc3cccnc32)CC1	6060	13300	6190				
CC(=O)NCCCCCCCCCCN1CCN(CC(=O)N2c3ccccc3C(=O)Nc3cccnc32)CC1				75	43		
Cc1scc2c1N(C(=O)CN1CCN(C)CC1)c1ccccc1NC2=O [TELENZEPINE]	50.3	1.8	6.9			17.4	
